Experimental data: PMC7240809 (ACS Omega, 2020)

Key:
[1] = target: MC4R; settings: read-out: binding affinity to MC4R; cited from earlier work
[2] = target: melanocortin 1 receptor (MC1R); settings: read-out: binding affinity (Ki) to MC1R; cited from earlier work
[3] = target: MC5R; settings: read-out: binding affinity to MC5R; cited from earlier work
[4] = target: MC3R; settings: read-out: binding affinity to MC3R; cited from earlier work
[5] = In vivo stability, radio-HPLC of mouse urine; set-up: species or system mice; settings: 1 h p.i., intravenous
Method in brief: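 Mice under 2% isoflurane received approximately 4–6 MBq 68Ga-labeled test peptide intravenously and recovered freely. At 1 h p.i. they were euthanized by CO2, and urine was collected. Urine was analyzed for metabolites by reversed-phase C18 HPLC in 21% acetonitrile with 0.1% TFA to give percent intact peptide. Three or four independent experiments were run.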

[6] = tested on: B16–F10 melanoma; assay: Biodistribution in C57BL/6J mice bearing B16–F10 melanoma; format: in vivo
Method in brief: (§1)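 Male C57BL/6J mice (8–12 weeks) were inoculated subcutaneously on the right dorsal flank with 1 × 10^6 B16–F10 cells and used at 6–8 mm tumor diameter. They received 1–2 MBq 68Ga-labeled test peptide by tail vein under anesthesia, with or without co-injected 0.5 mg BMS 470539. At 1 or 2 h p.i., blood and organs were weighed and gamma-counted. Uptake is %ID/g (mean ± SD); blocked vs unblocked compared by two-way ANOVA with Holm–Sidak.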

[7] = as above; format: in vivo; settings: C57BL/6J, mouse, total radioactivity; for tissue uptake at 1 h / tissue uptake at 2 h: intravenous; for tissue to tissue ratio at 1 h / tissue to tissue ratio at 2 h: iv
Method in brief: as §1

[8] = tested on: B16–F10 cells; assay: Internalization assay; format: cell-based, Mus musculus; settings: 2 h, 37 °C
Method in brief: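 B16–F10 mouse melanoma cells were grown in DMEM with 10% FBS and penicillin/streptomycin, then seeded overnight on poly-D-lysine plates. They were incubated with 68Ga-labeled test peptide at 37 °C with mild agitation for 30, 60, 90 or 120 min, then washed with PBS. Cells were trypsinized for the internalized fraction, and both fractions were gamma-counted in triplicate or quadruplicate.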

[9] = target: MC5R (Homo sapiens) (UniProt P33032); settings: cited from earlier work
[10] = target: MC3R (Homo sapiens) (UniProt P41968); settings: cited from earlier work
[11] = target: MC1R (Homo sapiens) (UniProt Q01726); settings: cited from earlier work
[12] = target: MC4R (Homo sapiens) (UniProt P32245); settings: cited from earlier work
Sequence of UniProt P32245 (P32245 whole entry): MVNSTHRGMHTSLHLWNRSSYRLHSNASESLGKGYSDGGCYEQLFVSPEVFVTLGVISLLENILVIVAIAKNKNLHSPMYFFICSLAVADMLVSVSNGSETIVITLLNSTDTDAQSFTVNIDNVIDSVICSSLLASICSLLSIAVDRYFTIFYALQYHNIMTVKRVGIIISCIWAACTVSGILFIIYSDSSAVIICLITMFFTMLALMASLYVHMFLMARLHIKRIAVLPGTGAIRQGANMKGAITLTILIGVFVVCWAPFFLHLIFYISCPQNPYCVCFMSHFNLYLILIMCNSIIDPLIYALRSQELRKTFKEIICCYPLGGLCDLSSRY

Sequence of UniProt P41968 (P41968 whole entry): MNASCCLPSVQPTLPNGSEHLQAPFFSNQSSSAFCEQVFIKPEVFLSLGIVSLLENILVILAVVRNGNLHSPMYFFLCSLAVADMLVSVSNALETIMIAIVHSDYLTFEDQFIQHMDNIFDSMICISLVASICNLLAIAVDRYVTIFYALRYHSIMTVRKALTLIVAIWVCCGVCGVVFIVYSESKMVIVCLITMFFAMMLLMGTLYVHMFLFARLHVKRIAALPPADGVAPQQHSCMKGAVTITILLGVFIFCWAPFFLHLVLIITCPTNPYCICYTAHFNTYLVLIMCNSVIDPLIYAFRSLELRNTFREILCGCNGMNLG
Sequence of UniProt Q01726 (Q01726 whole entry): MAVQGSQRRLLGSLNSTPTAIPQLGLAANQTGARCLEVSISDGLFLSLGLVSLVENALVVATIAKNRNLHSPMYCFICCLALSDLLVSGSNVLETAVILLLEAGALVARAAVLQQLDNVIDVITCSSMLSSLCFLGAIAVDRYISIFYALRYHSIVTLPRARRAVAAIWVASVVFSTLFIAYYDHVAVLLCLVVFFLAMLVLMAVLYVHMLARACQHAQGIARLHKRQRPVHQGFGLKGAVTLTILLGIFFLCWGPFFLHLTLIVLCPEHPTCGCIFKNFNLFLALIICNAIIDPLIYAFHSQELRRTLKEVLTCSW
Sequence of UniProt P33032 (P33032 whole entry): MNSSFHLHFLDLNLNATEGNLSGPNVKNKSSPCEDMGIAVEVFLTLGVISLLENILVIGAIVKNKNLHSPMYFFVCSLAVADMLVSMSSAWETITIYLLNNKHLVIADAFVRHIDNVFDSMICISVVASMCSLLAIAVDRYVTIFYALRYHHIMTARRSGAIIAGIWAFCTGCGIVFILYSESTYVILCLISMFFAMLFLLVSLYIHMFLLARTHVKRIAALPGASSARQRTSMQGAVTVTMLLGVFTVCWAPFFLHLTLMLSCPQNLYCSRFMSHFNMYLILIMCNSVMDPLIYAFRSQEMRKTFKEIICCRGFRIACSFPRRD

Alpha-melanocyte-stimulating hormone [αMSH]
Ki [1]: 900 nM

Ac-Nle^4-Cyclo[Asp^5-His^6-D-Phe^7-Arg^8-Trp^9-Lys^10]αMSH4-10-NH2 [MTII]
Ki [2]: 0.69 nM | Ki [3]: 46.1 nM | Ki [4]: 34.1 nM

CCCC[C@H](NC(=O)CN1CCC(NC(=O)CN2CCN(CC(=O)O)CCN(CC(=O)O)CCN(CC(=O)O)CC2)CC1)C(=O)N[C@H]1CC(=O)NCCCC[C@@H](C(N)=O)N(C)C(=O)[C@H](Cc2c[nH]c3ccccc23)N(C)C(=O)[C@H](CCCNC(=N)N)N(C)C(=O)[C@@H](Cc2ccccc2)NC(=O)[C@H](Cc2cnc[nH]2)N(C)C1=O [[^68Ga]Ga-CCZ01099, metal not drawn]
percentage of intact peptide [5]: ≥ 98% | tumor/blood uptake ratio ([6]; 1 h p.i. blocked (n = 5), co-injection of 0.5 mg BMS 470539): 2.24 ± 0.40 | tumor/blood uptake ratio ([6]; 1 h p.i. unblocked (n = 5)): 9.94 | tumor/bone uptake ratio ([6]; 1 h p.i. unblocked (n = 5)): 23.3 | tumor/muscle uptake ratio ([6]; 1 h p.i. unblocked (n = 5)): 40.6 | reduction of tumor uptake by blocking ([6]; 1 h p.i., blocking with BMS 470539, p < 0.001): 91% | tumor/blood uptake ratio ([6]; 2 h p.i. unblocked (n = 4)): 27.7 | tumor/bone uptake ratio ([6]; 2 h p.i. unblocked (n = 4)): 52.7 | tumor/muscle uptake ratio ([6]; 2 h p.i. unblocked (n = 4)): 125 | tissue uptake at 1 h ([7]; B16F10 tumor): 6.33 ± 1.48 %ID/g | tissue uptake at 1 h ([7]; adrenal glands): 0.79 ± 0.72 %ID/g | tissue uptake at 1 h ([7]; blood): 0.65 ± 0.12 %ID/g | tissue uptake at 1 h ([7]; bone): 0.33 ± 0.18 %ID/g | tissue uptake at 1 h ([7]; heart): 0.24 ± 0.06 %ID/g | tissue uptake at 1 h ([7]; intestine, 0.5 mg): 0.17 ± 0.05 %ID/g | tissue uptake at 1 h ([7]; intestine): 0.34 ± 0.07 %ID/g | tissue uptake at 1 h ([7]; kidneys): 5.59 ± 0.88 %ID/g | tissue uptake at 1 h ([7]; liver): 0.53 ± 0.07 %ID/g | tissue uptake at 1 h ([7]; lungs): 0.69 ± 0.11 %ID/g | tissue uptake at 1 h ([7]; muscle): 0.16 ± 0.05 %ID/g | tissue uptake at 1 h ([7]; stomach): 0.22 ± 0.11 %ID/g | tissue uptake at 1 h ([7]; thyroid): 0.3 ± 0.08 %ID/g | tissue to tissue ratio at 1 h ([7]; tumor and blood): 9.94 ± 2.93 | tissue to tissue ratio at 1 h ([7]; tumor and bone): 23.3 ± 12.1 | tissue to tissue ratio at 2 h ([7]; tumor and bone): 52.7 ± 13.4 | tissue to tissue ratio at 1 h ([7]; tumor and kidneys): 1.13 ± 0.22 | tissue to tissue ratio at 1 h ([7]; tumor and liver): 11.9 ± 2.26 | tissue to tissue ratio at 2 h ([7]; tumor and liver): 11.8 ± 2.72 | tissue to tissue ratio at 1 h ([7]; tumor and muscle): 40.6 ± 11.9 | tissue uptake at 2 h ([7]; male, seminal glands): 0.04 ± 0.01 %ID/g | tissue uptake at 1 h ([7]; male, testes): 0.2 ± 0.06 %ID/g | tissue uptake at 2 h ([7]; male, testes): 0.07 ± 0.01 %ID/g | radioactivity internalized [8]: 48%

αMSH (from UniProt P01189)
Ki [9]: 7160 nM | Ki [10]: 31.5 nM | Ki [11]: 0.23 nM | Ki [12]: 900 nM
